Format in all cases: functional
The test system of assay [1] is Plasmodium falciparum. Description: Antimalarial activity against MRA-150, chloroquine, pyrimethamine, mefloquine-resistant asexual blood stage Plasmodium falciparum Dd2 after 72 hrs by SYBR green assay. As to conditions: Dd2, 72 h. In outline: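 Dd2 parasites were kept in O-positive human erythrocytes in RPMI 1640 with Albumax I, hypoxanthine and HEPES. Ring-stage cultures (1% hematocrit, 1% parasitemia) were given eight- or ten-point dilutions of 20 to 0.02 μM in 0.1% DMSO for 72 h at 37 °C under low O2. Growth was read by SYBR green, with uninfected-erythrocyte background and normalisation to untreated 0.1% DMSO controls. IC50 came from a four-parameter variable-slope fit, mean of ≥2 independent experiments ± S.D.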

Assay [2] concerns Plasmodium falciparum. As to the kind of experiment: Antimalarial activity against MRA-150, chloroquine, pyrimethamine, mefloquine-resistant asexual blood stage Plasmodium falciparum Dd2 assessed as rescue at 10 uM after 72 hrs by SYBR green assay in presence of 200 uM IPP. In outline:
(§1)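 Single-concentration test (10 or 20 μM) run with or without 200 μM IPP on ring-stage Dd2 cultures (1% hematocrit, 1% parasitemia) in human erythrocytes. Incubation was 72 h at 37 °C under reduced O2. Growth was read by SYBR green, with background from uninfected erythrocytes and normalisation to untreated DMSO vehicle controls.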

The subject of assay [3] is Plasmodium falciparum. Description: Antimalarial activity against MRA-150, chloroquine, pyrimethamine, mefloquine-resistant asexual blood stage Plasmodium falciparum Dd2 assessed as rescue after 72 hrs by SYBR green assay in presence of 200 uM IPP. The settings on record: Dd2, 72 h. The procedure, abridged: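 Ring-stage Dd2 cultures (1% hematocrit, 1% parasitemia, human erythrocytes) were grown with 200 μM IPP and a 10 to 0.02 μM serial dilution for 72 h at 37 °C under reduced O2. Growth was read by SYBR green and normalised to untreated 0.1% DMSO controls. Data are the mean ± S.D. of two or more independent experiments.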

Assay [4] concerns Escherichia coli. Description: Antibacterial activity against Escherichia coli BL21(DE3) after 18 hrs by cell density meter. The procedure, abridged:
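Overnight culture (37 °C, 200 rpm) diluted 100-fold into LB, grown to OD600 ~0.6, then diluted 10,000-fold; mixed 1:1 with compound prediluted in LB at 500, 250 and 125 μM; 5% DMSO final. Incubated 18 h, 37 °C, 200 rpm; growth normalized to untreated inoculum and compared with 5% DMSO vehicle; controls fosmidomycin 100 μM, uninoculated medium; three independent experiments.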

The test system of assay [5] is Plasmodium falciparum. Description: Antimalarial activity against MRA-150, chloroquine, pyrimethamine, mefloquine-resistant asexual blood stage Plasmodium falciparum Dd2 assessed as rescue at 2.5 uM after 72 hrs by SYBR green assay in presence of 200 uM IPP.
Assay [6] deals with Plasmodium falciparum. As to the kind of experiment: Antimalarial activity against MRA-150, chloroquine, pyrimethamine, mefloquine-resistant asexual blood stage Plasmodium falciparum Dd2 at 20000 nM after 72 hrs by SYBR green assay. As to conditions: Dd2, 72 h, read-out: GI. In outline: as §1
Assay [7] deals with Plasmodium falciparum. Description: Antimalarial activity against MRA-150, chloroquine, pyrimethamine, mefloquine-resistant asexual blood stage Plasmodium falciparum Dd2 at 10000 nM after 72 hrs by SYBR green assay. As to conditions: Dd2, 72 h, read-out: GI. The procedure, abridged: as §1
Assay [8] has as its system Plasmodium falciparum. Description: Antimalarial activity against MRA-150, chloroquine, pyrimethamine, mefloquine-resistant asexual blood stage Plasmodium falciparum Dd2 assessed as rescue at 5 uM after 72 hrs by SYBR green assay in presence of 200 uM IPP.
The test system of assay [9] is Plasmodium falciparum. Description: Antimalarial activity against MRA-150, chloroquine, pyrimethamine, mefloquine-resistant asexual blood stage Plasmodium falciparum Dd2 assessed as rescue at 20 uM after 72 hrs by SYBR green assay in presence of 200 uM IPP. In outline:
as §1

pIC50: −log10 of the molar value. Calls of active or inactive are those of the source. No cut-off for these calls is given here.

In the case of `O=C(O)[C@@H]1Cc2c([nH]c3ccccc23)[C@@H](c2ccccc2Cl)N1`, in assay [1], the pIC50 (in general, the IC50 on a negative log10 scale, so that one unit is a factor of ten) was 5.48. Moreover, the Activity in assay [2] came out at 60%.

Compound `O=C(O)[C@@H]1Cc2c([nH]c3ccccc23)[C@H](c2ccc(F)cc2F)N1` gave a pIC50 in [1] of under 4.70. Still for that read-out and setting: next, `Cc1ccc([C@@H]2N[C@H](C(=O)O)Cc3c2[nH]c2ccccc32)c(Cl)c1`: under 5.00. Turning to `Cc1ccc([C@H]2N[C@H](C(=O)O)Cc3c2[nH]c2ccccc32)c(Cl)c1`, the values for the negative logarithm of the IC50 (pIC50) in assay [3] and in [1] were under 5.00 and 6.39, respectively. In addition, in [4], the outcome was inactive. Moreover, the Activity in assay [5] came to 100%. With `COC(=O)[C@@H]1Cc2c([nH]c3ccccc23)[C@@H](c2ccccc2)N1`, the inhibition of growth at 20 µM in [6] was 20%. In [1], `Cc1ccc([C@@H]2N[C@H](C(=O)O)Cc3c2[nH]c2ccccc32)c(C)c1` gave a negative-log IC50 (pIC50) of under 5.00. For `CC(C)NC(=O)[C@@H]1Cc2c([nH]c3ccccc23)[C@@H](c2ccc(Cl)cc2Cl)N1`, in assay [7], the inhibition of growth at 10 µM was determined as 50%. On to `Cc1cc(Cl)ccc1[C@H]1N[C@H](C(=O)O)Cc2c1[nH]c1ccccc21`, for which the values for the pIC50 in assay [3] and in assay [1] were under 5.00 and 6.15, respectively. Moreover, the result in [4] was inactive. Further, the Activity in assay [5] was found to be 100%.

Regarding `CNC(=O)[C@@H]1Cc2c([nH]c3ccccc23)[C@@H](c2ccc(C)cc2Cl)N1`, the pIC50 in assay [1] is 6.47. Also, the outcome in assay [4] was inactive. The Activity in assay [5] is listed as 100%.

Turning to `O=C(O)[C@@H]1Cc2c([nH]c3ccccc23)[C@@H](c2ccccc2)N1`, the pIC50 in assay [1] is under 5.00. `O=C(O)[C@@H]1Cc2c([nH]c3ccccc23)[C@@H](c2ccc(F)cc2F)N1`: the negative-log IC50 (pIC50) was under 5.00 in assay [3] and 6.11 in assay [1]. Besides, the Activity in [8] is 100%. In [4], the result was inactive. Compound `O=C(O)[C@@H]1Cc2c([nH]c3ccccc23)[C@@H](c2ccc(Cl)cc2)N1` gave a negative-log IC50 (pIC50) in assay [1] of 5.93. Besides, the Activity in assay [2] came out at 50%. On the same counts, the results for `CNC(=O)[C@@H]1Cc2c([nH]c3ccccc23)[C@@H](c2ccc(Cl)cc2C)N1` are 5.73 and 50%. In the case of `O=C(O)[C@@H]1Cc2c([nH]c3ccccc23)[C@@H](c2ccc(C(F)(F)F)cc2C(F)(F)F)N1`, the pIC50 in [1] was under 5.00. Still for that read-out and setting: next, `O=C(O)[C@H]1Cc2c([nH]c3ccccc23)[C@H](c2ccc(Cl)cc2Cl)N1`: under 5.00. Consider `CNC(=O)[C@@H]1Cc2c([nH]c3ccccc23)[C@@H](c2ccc(Cl)cc2Cl)N1`, for which the pIC50 is under 5.00 in assay [3] and 6.72 in assay [1]. In addition, the result in assay [4] was inactive. In addition, in assay [5], the Activity was 100%.

Regarding `COC(=O)[C@H]1Cc2c([nH]c3ccccc23)[C@H](c2ccc(Cl)cc2Cl)N1`, the Activity in [9] was determined as 0%. This compound also had a pIC50 in assay [1] of 5.11. Turning to `O=CN(O)CCCP(=O)(O)O` [FOSMIDOMYCIN], the Activity in [2] turned out to be 100%.

For the compound `COc1ccc([C@H]2N[C@H](C(=O)O)Cc3c2[nH]c2ccccc32)c(OC)c1`, in [1], the pIC50 was under 4.70. Compound `CNNC(=O)[C@@H]1Cc2c([nH]c3ccccc23)[C@@H](c2ccc(Cl)cc2Cl)N1` had a negative-log IC50 (pIC50) in assay [1] of 5.71. The Activity in assay [2] turned out to be 80%. Consider `CNC(=O)[C@@H]1Cc2c([nH]c3ccccc23)[C@@H](c2ccc(C)cc2C)N1`, for which the inhibition of growth at 10 µM in assay [7] stood at 70%.

In assay [1], `CNC(=O)[C@@H]1Cc2c([nH]c3ccccc23)[C@@H](c2ccc(C(F)(F)F)cc2C(F)(F)F)N1` had a pIC50 of under 5.00. The same measure, in the same setting: with `Clc1ccc(C2NCCc3c2[nH]c2ccccc32)c(Cl)c1` (racemic) the figure was 5.00; with `COc1ccc([C@H]2N[C@H](C(=O)O)Cc3c2[nH]c2ccccc32)cc1OC`, under 4.70. Take `COC(=O)[C@@H]1Cc2c([nH]c3ccccc23)[C@@H](c2ccc(Cl)cc2Cl)N1`: the Activity in assay [9] was determined as 20%. In [1], this compound had a pIC50 of 5.17. In the case of `O=C(O)[C@@H]1Cc2c([nH]c3ccccc23)[C@H](c2ccccc2)N1`, the negative-log IC50 (pIC50) in assay [1] was under 5.00. `CNC(=O)[C@@H]1Cc2c([nH]c3ccccc23)[C@@H](c2ccc(F)cc2F)N1` showed a negative logarithm of the IC50 (pIC50) in [1] of 5.92. Moreover, the result in [4] was inactive. In addition, in [5], the Activity was determined as 100%. For `CCCCNC(=O)[C@@H]1Cc2c([nH]c3ccccc23)[C@@H](c2ccc(Cl)cc2Cl)N1`, the inhibition of growth at 10 µM in [7] stood at 80%. The same measure, in the same setting: with `Cc1ccc([C@H]2N[C@H](C(=O)O)Cc3c2[nH]c2ccccc32)c(C)c1` the figure was 70%. Take `O=C(NC1CCCCC1)[C@@H]1Cc2c([nH]c3ccccc23)[C@@H](c2ccc(Cl)cc2Cl)N1`: the negative-log IC50 (pIC50) in assay [1] was 5.55. In addition, the Activity in [2] was 0%. For the compound `O=C(O)[C@@H]1Cc2c([nH]c3ccccc23)[C@H](c2ccc(Cl)cc2Cl)N1`, the pIC50 in assay [1] was under 5.00. `O=C(O)C1Cc2c([nH]c3ccccc23)C(c2ccc(Cl)cc2Cl)N1` (stereo not given): in [1], the negative logarithm of the IC50 (pIC50) was 6.68. In addition, the Activity in assay [5] was 100%. On to `NC(=O)[C@@H]1Cc2c([nH]c3ccccc23)[C@@H](c2ccc(Cl)cc2Cl)N1`, for which, in [1], the negative-log IC50 (pIC50) was 5.92. In assay [2], the Activity came out at 50%. For the compound `O=C(O)[C@@H]1Cc2c([nH]c3ccccc23)[C@@H](c2ccc(Cl)cc2Cl)N1`, the figures for the negative logarithm of the IC50 (pIC50) in assay [3] and in [1] were under 5.00 and 6.60, respectively. Further, the outcome in [4] was inactive. In assay [5], the Activity was 100%.

In assay [1], `O=C(O)[C@H]1Cc2c([nH]c3ccccc23)[C@@H](c2ccc(Cl)cc2Cl)N1` gave a negative-log IC50 (pIC50) of 5.52. Moreover, in assay [2], the Activity is listed as 60%. `CN1CC(=O)N2[C@H](c3ccc4c(c3)OCO4)c3[nH]c4ccccc4c3C[C@@H]2C1=O` [TADALAFIL] had a negative logarithm of the IC50 (pIC50) in [1] of under 4.70.

For the origin of these results see ChEMBL document CHEMBL3400070, “Determination of the active stereoisomer of the MEP pathway-targeting antimalarial agent MMV008138, and initial structure-activity studies” (Bioorg Med Chem Lett, 2015).
